Test results published in ChEMBL document CHEMBL1150066, “Cytotoxic activity of tetraprenylphenols related to suillin, an antitumor principle from Suillus granulatus” (J Nat Prod, 1992).
≈ marks a conversion by molar mass, not a printed value.

tested on: KB; experiment: Cytotoxicity against human KB cells after 72 hrs by MTT assay; assay type: functional, cell-based; conditions: not given; call rule not given here
Method in brief: (§1)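 Cells per well: NSCLC-N6 0.2×10^5, KB 0.1×10^5, P388 0.05×10^5, in RPMI 1640 with 5% fetal calf serum, penicillin/streptomycin and 2 mM glutamine. Test solution added at decreasing concentrations in duplicate wells, then 72 h at 37° in 5% CO2. MTT added for 4 h, formazan dissolved in […], A570 read. IC50 taken from the dose/effect curve relative to controls.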

First: CC(=O)Oc1ccc2c(c1OC(C)=O)C=CC(C)(CC/C=C(\C)CC/C=C(\C)CCC=C(C)C)O2 (configuration not stated)
Second: CC(=O)Oc1ccc(OC(C)=O)c(OC(C)=O)c1C/C=C(\C)CC/C=C(\C)CC/C=C(\C)CCC=C(C)C
The IC50 of the first is 2-fold lower: 1 µg/mL (≈ 2.08 µM) for the first, 2 µg/mL (≈ 3.81 µM) for the second.

First: CC(=O)Oc1ccc2c(c1OC(C)=O)CCC(C)(CCCC(C)CCCC(C)CCCC(C)C)O2 (configuration not stated)
Second: CC(=O)Oc1ccc(OC(C)=O)c(OC(C)=O)c1CCC(C)CCCC(C)CCCC(C)CCCC(C)C (configuration not stated)
The IC50 of the first is lower: 1.1 µg/mL (≈ 2.25 µM) for the first, > 10 µg/mL for the second.

Going from `CC(=O)Oc1cc(C/C=C(\C)CC/C=C(\C)CC/C=C(\C)CCC=C(C)C)c(OC(C)=O)c(OC(C)=O)c1` to `COc1ccc(OC(C)=O)c(C/C=C(\C)CC/C=C(\C)CC/C=C(\C)CCC=C(C)C)c1OC`, the IC50 rises from 0.9 µg/mL (≈ 1.72 µM) to 7.5 µg/mL (≈ 16 µM) (8.3-fold).

First: CC(=O)Oc1ccc(O)c(O)c1CCC(C)CCCC(C)CCCC(C)CCCC(C)C (configuration not stated)
Second: CC(=O)Oc1ccc(O)c(O)c1C/C=C(\C)CC/C=C(\C)CC/C=C(\C)CCC=C(C)C [TETRAPRENYLPHENOLSUILLIN]
The IC50 of the first is 9-fold higher: 6.3 µg/mL (≈ 14 µM) for the first, 0.7 µg/mL (≈ 1.59 µM) for the second.

First: CC(=O)Oc1c(O)ccc(O)c1C/C=C(\C)CC/C=C(\C)CC/C=C(\C)CCC=C(C)C
Second: COc1c(O)cc(O)cc1C/C=C(\C)CC/C=C(\C)CC/C=C(\C)CCC=C(C)C
The IC50 of the first is 2-fold lower: 2.5 µg/mL (≈ 5.67 µM) for the first, 5 µg/mL (≈ 12.1 µM) for the second.

tested on: KB; experiment: Cytotoxicity against human KB cells at 5 ug/ml after 72 hrs by MTT assay; assay type: functional, cell-based; conditions: not given

With `CC(=O)Oc1c(O)cc(O)cc1C/C=C(\C)CC/C=C(\C)CC/C=C(\C)CCC=C(C)C` the IC50 was “Not Active”.
For `COc1ccc(O)c(O)c1C/C=C(\C)CC/C=C(\C)CC/C=C(\C)CCC=C(C)C`, the IC50 was “Not Active”.
In the case of `CC(C)=CCC/C(C)=C/CC/C(C)=C/CCC1(C)C=Cc2c(ccc(O)c2O)O1` (configuration not stated), the IC50 is reported as “Not Active”.

tested on: KB; experiment: Cytotoxicity against human KB cells at 10 ug/ml after 72 hrs by MTT assay; assay type: functional, cell-based; conditions: not given

For `COc1ccc(OC)c(OC)c1C/C=C(\C)CC/C=C(\C)CC/C=C(\C)CCC=C(C)C`, the IC50 was “Not Active”.

tested on: P388; experiment: Cytotoxicity against mouse P388 cells after 72 hrs by MTT assay; assay type: functional, cell-based; conditions: P388, 72 h; method in brief: as §1

First: COc1ccc(OC)c(OC)c1C/C=C(\C)CC/C=C(\C)CC/C=C(\C)CCC=C(C)C
Second: COc1ccc(OC(C)=O)c(C/C=C(\C)CC/C=C(\C)CC/C=C(\C)CCC=C(C)C)c1OC
The IC50 of the first is higher: > 10 µg/mL for the first, 3.7 µg/mL (≈ 7.89 µM) for the second.

Going from `CC(=O)Oc1ccc2c(c1OC(C)=O)C=CC(C)(CC/C=C(\C)CC/C=C(\C)CCC=C(C)C)O2` (configuration not stated) to `CC(=O)Oc1ccc(OC(C)=O)c(OC(C)=O)c1C/C=C(\C)CC/C=C(\C)CC/C=C(\C)CCC=C(C)C`, the IC50 rises from 0.3 µg/mL (≈ 0.624 µM) to 5 µg/mL (≈ 9.53 µM) (17-fold).

First: CC(=O)Oc1ccc2c(c1OC(C)=O)CCC(C)(CCCC(C)CCCC(C)CCCC(C)C)O2 (configuration not stated)
Second: CC(=O)Oc1ccc(OC(C)=O)c(OC(C)=O)c1CCC(C)CCCC(C)CCCC(C)CCCC(C)C (configuration not stated)
The IC50 of the first is lower: 0.7 µg/mL (≈ 1.43 µM) for the first, > 16.6 µg/mL for the second.

First: CC(=O)Oc1cc(C/C=C(\C)CC/C=C(\C)CC/C=C(\C)CCC=C(C)C)c(OC(C)=O)c(OC(C)=O)c1
Second: CC(=O)Oc1c(O)cc(O)cc1C/C=C(\C)CC/C=C(\C)CC/C=C(\C)CCC=C(C)C
The IC50 of the first is 5.7-fold lower: 0.4 µg/mL (≈ 0.762 µM) for the first, 2.3 µg/mL (≈ 5.22 µM) for the second.

Going from `CC(=O)Oc1ccc(O)c(O)c1CCC(C)CCCC(C)CCCC(C)CCCC(C)C` (configuration not stated) to `CC(=O)Oc1ccc(O)c(O)c1C/C=C(\C)CC/C=C(\C)CC/C=C(\C)CCC=C(C)C` [TETRAPRENYLPHENOLSUILLIN], the IC50 falls from 8.2 µg/mL (≈ 18.3 µM) to 0.8 µg/mL (≈ 1.82 µM) (10-fold).

Compared with `CC(=O)Oc1c(O)ccc(O)c1C/C=C(\C)CC/C=C(\C)CC/C=C(\C)CCC=C(C)C`, `COc1ccc(O)c(O)c1C/C=C(\C)CC/C=C(\C)CC/C=C(\C)CCC=C(C)C` is 3.1-fold higher in IC50: 0.9 µg/mL (≈ 2.04 µM) for the first, 2.8 µg/mL (≈ 6.79 µM) for the second.

In the case of `COc1c(O)cc(O)cc1C/C=C(\C)CC/C=C(\C)CC/C=C(\C)CCC=C(C)C`, the IC50 is reported as 2.1 µg/mL (≈ 5.09 µM).

tested on: P388; experiment: Cytotoxicity against mouse P388 cells at 5 ug/ml after 72 hrs by MTT assay; assay type: functional, cell-based; conditions: not given

With `CC(C)=CCC/C(C)=C/CC/C(C)=C/CCC1(C)C=Cc2c(ccc(O)c2O)O1` (configuration not stated) the IC50 was “Not Active”.

tested on: not listed separately; experiment: Cytotoxicity against human NSCLC-N6 cells after 72 hrs by MTT assay; assay type: functional, cell-based; conditions: NSCLC-N6, 72 h; method in brief: as §1

Going from `COc1ccc(OC)c(OC)c1C/C=C(\C)CC/C=C(\C)CC/C=C(\C)CCC=C(C)C` to `COc1ccc(OC(C)=O)c(C/C=C(\C)CC/C=C(\C)CC/C=C(\C)CCC=C(C)C)c1OC`, the IC50 falls from > 10 µg/mL to 5.8 µg/mL (≈ 12.4 µM).

Compared with `CC(=O)Oc1ccc2c(c1OC(C)=O)C=CC(C)(CC/C=C(\C)CC/C=C(\C)CCC=C(C)C)O2` (configuration not stated), `CC(=O)Oc1ccc(OC(C)=O)c(OC(C)=O)c1C/C=C(\C)CC/C=C(\C)CC/C=C(\C)CCC=C(C)C` is 2.7-fold higher in IC50: 0.7 µg/mL (≈ 1.46 µM) for the first, 1.9 µg/mL (≈ 3.62 µM) for the second.

First: CC(=O)Oc1ccc2c(c1OC(C)=O)CCC(C)(CCCC(C)CCCC(C)CCCC(C)C)O2 (configuration not stated)
Second: CC(=O)Oc1ccc(OC(C)=O)c(OC(C)=O)c1CCC(C)CCCC(C)CCCC(C)CCCC(C)C (configuration not stated)
The IC50 of the first is 10-fold lower: 0.9 µg/mL (≈ 1.84 µM) for the first, 9 µg/mL (≈ 16.9 µM) for the second.

Going from `CC(=O)Oc1cc(C/C=C(\C)CC/C=C(\C)CC/C=C(\C)CCC=C(C)C)c(OC(C)=O)c(OC(C)=O)c1` to `CC(=O)Oc1c(O)cc(O)cc1C/C=C(\C)CC/C=C(\C)CC/C=C(\C)CCC=C(C)C`, the IC50 rises from 0.8 µg/mL (≈ 1.52 µM) to 2.3 µg/mL (≈ 5.22 µM) (2.9-fold).

Compared with `CC(=O)Oc1ccc(O)c(O)c1CCC(C)CCCC(C)CCCC(C)CCCC(C)C` (configuration not stated), `CC(=O)Oc1ccc(O)c(O)c1C/C=C(\C)CC/C=C(\C)CC/C=C(\C)CCC=C(C)C` [TETRAPRENYLPHENOLSUILLIN] is 4.5-fold lower in IC50: 4.5 µg/mL (≈ 10 µM) for the first, 1 µg/mL (≈ 2.27 µM) for the second.

Going from `CC(=O)Oc1c(O)ccc(O)c1C/C=C(\C)CC/C=C(\C)CC/C=C(\C)CCC=C(C)C` to `COc1ccc(O)c(O)c1C/C=C(\C)CC/C=C(\C)CC/C=C(\C)CCC=C(C)C`, the IC50 rises from 2.9 µg/mL (≈ 6.58 µM) to > 5 µg/mL.

For `COc1c(O)cc(O)cc1C/C=C(\C)CC/C=C(\C)CC/C=C(\C)CCC=C(C)C`, the IC50 was 2.2 µg/mL (≈ 5.33 µM).

tested on: not listed separately; experiment: Cytotoxicity against human NSCLC-N6 cells at 5 ug/ml after 72 hrs by MTT assay; assay type: functional, cell-based; conditions: not given

In the case of `CC(C)=CCC/C(C)=C/CC/C(C)=C/CCC1(C)C=Cc2c(ccc(O)c2O)O1` (configuration not stated), the IC50 is reported as “Not Active”.
